ChEMBL document CHEMBL4346654 (Eur J Med Chem, 2019)
In brackets after ≈: the same amount, converted by molar mass.

What was measured:
Assay type in all cases: functional
[1] = system: Streptococcus pneumoniae; assay: Bactericidal activity against erythromycin-susceptible Streptococcus pneumoniae ATCC49619 pretreated followed by subculture in absence of compound measured after 24 hrs
How it was run: (§1)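 Isolates were identified by 16S rDNA sequencing. MIC was determined by CLSI-recommended two-fold broth dilution. For MBC, samples from 1–8 fold MIC were transferred to culture medium and subcultured for 24 h without antibiotic.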

[2] = system: Haemophilus influenzae; assay: Bactericidal activity against azithromycin-susceptible Haemophilus influenzae ATCC 49247 pretreated followed by subculture in absence of compound measured after 24 hrs; how it was run: as §1
[3] = system: Streptococcus pyogenes; assay: Bactericidal activity against MLS-resistant Streptococcus pyogenes 01-968 expressing inducible ermB gene pretreated followed by subculture in absence of compound measured after 24 hrs
How it was run: (§2)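 MBC assay. Following MIC determination by CLSI standard two-fold broth dilution, samples at 1–8 fold MIC were transferred to fresh culture medium. They were subcultured for 24 h without antibiotic. Isolates were identified by 16S rDNA sequencing. S. aureus ATCC 29213 was used as a control strain.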

[4] = system: Staphylococcus aureus; assay: Bactericidal activity against MLS-resistant Staphylococcus aureus PU 20 expressing constitutive ermC gene pretreated followed by subculture in absence of compound measured after 24 hrs; how it was run: as §2
[5] = system: Staphylococcus aureus; assay: Bactericidal activity against MLS/methicillin-resistant Staphylococcus aureus PU 32 expressing inducible ermA gene pretreated followed by subculture in absence of compound measured after 24 hrs; how it was run: as §2
[6] = system: Streptococcus pneumoniae; assay: Bactericidal activity against penicillin-susceptible Streptococcus pneumoniae PU 09 expressing mef gene pretreated followed by subculture in absence of compound measured after 24 hrs; how it was run: as §1
[7] = system: Streptococcus pyogenes; assay: Bactericidal activity against MLS-resistant Streptococcus pyogenes 12-206 expressing constitutive ermA gene pretreated followed by subculture in absence of compound measured after 24 hrs; how it was run: as §2
[8] = system: Streptococcus pneumoniae; assay: Bactericidal activity against Streptococcus pneumoniae 07P390 expressing constitutive ermB gene pretreated followed by subculture in absence of compound measured after 24 hrs; how it was run: as §1
[9] = system: Streptococcus pyogenes; assay: Bactericidal activity against Streptococcus pyogenes 12-207 expressing mef gene pretreated followed by subculture in absence of compound measured after 24 hrs; how it was run: as §1
[10] = system: Streptococcus pneumoniae; assay: Selectivity ratio of MBC to MIC for Streptococcus pneumoniae 07P390 expressing constitutive ermB gene; how it was run: as §1
[11] = system: Streptococcus pyogenes; assay: Antibacterial activity against Streptococcus pyogenes 12-207 expressing mef gene assessed as reduction in microbial growth by CLSI based two-fold broth dilution method
[12] = system: Staphylococcus aureus; assay: Antibacterial activity against MLS-resistant Staphylococcus aureus PU 32 expressing inducible ermA gene assessed as reduction in microbial growth by CLSI based two-fold broth dilution method
[13] = system: Moraxella catarrhalis; assay: Bactericidal activity against erythromycin-susceptible Moraxella catarrhalis 13L332 pretreated followed by subculture in absence of compound measured after 24 hrs; how it was run: as §1
[14] = system: Haemophilus influenzae; assay: Selectivity ratio of MBC to MIC for azithromycin-susceptible Haemophilus influenzae ATCC 49247; how it was run: as §1
[15] = system: Streptococcus pyogenes; assay: Selectivity ratio of MBC to MIC for MLS-resistant Streptococcus pyogenes 12-206 expressing constitutive ermA gene
How it was run: (§3)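 MBC/MIC ratio. MIC was measured by CLSI standard two-fold broth dilution. MBC was measured by transferring samples at 1–8 fold MIC to culture medium and subculturing for 24 h without antibiotic. Isolates were identified by 16S rDNA sequencing.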

[16] = system: Streptococcus pneumoniae; assay: Antibacterial activity against Streptococcus pneumoniae 07P390 expressing constitutive ermB gene assessed as reduction in microbial growth by CLSI based two-fold broth dilution method
[17] = system: Staphylococcus aureus; assay: Antibacterial activity against MLS-resistant Staphylococcus aureus PU 20 expressing constitutive ermC gene assessed as reduction in microbial growth by CLSI based two-fold broth dilution method
[18] = system: Streptococcus pyogenes; assay: Selectivity ratio of MBC to MIC for Streptococcus pyogenes 12-207 expressing mef gene; how it was run: as §1
[19] = system: Moraxella catarrhalis; assay: Selectivity ratio of MBC to MIC for erythromycin-susceptible Moraxella catarrhalis 13L332; how it was run: as §1
[20] = system: Moraxella catarrhalis; assay: Antibacterial activity against erythromycin-susceptible Moraxella catarrhalis 13L332 assessed as reduction in microbial growth by CLSI based two-fold broth dilution method
[21] = system: Staphylococcus aureus; assay: Selectivity ratio of MBC to MIC for MLS/methicillin-resistant Staphylococcus aureus PU 32 expressing inducible ermA gene; how it was run: as §3
[22] = system: Haemophilus influenzae; assay: Antibacterial activity against azithromycin-susceptible Haemophilus influenzae ATCC 49247 assessed as reduction in microbial growth by CLSI based two-fold broth dilution method
[23] = system: Streptococcus pneumoniae; assay: Selectivity ratio of MBC to MIC for penicillin-susceptible Streptococcus pneumoniae PU 09 expressing mef gene; how it was run: as §1
[24] = system: Streptococcus pyogenes; assay: Antibacterial activity against MLS-resistant Streptococcus pyogenes 01-968 expressing inducible ermB gene assessed as reduction in microbial growth by CLSI based two-fold broth dilution method
[25] = system: Streptococcus pyogenes; assay: Selectivity ratio of MBC to MIC for MLS-resistant Streptococcus pyogenes 01-968 expressing inducible ermB gene; how it was run: as §3
[26] = system: Streptococcus pyogenes; assay: Antibacterial activity against MLS-resistant Streptococcus pyogenes 12-206 expressing constitutive ermA gene assessed as reduction in microbial growth by CLSI based two-fold broth dilution method
[27] = system: Streptococcus pneumoniae; assay: Antibacterial activity against erythromycin-susceptible Streptococcus pneumoniae ATCC49619 assessed as reduction in microbial growth by CLSI based two-fold broth dilution method
[28] = system: Streptococcus pneumoniae; assay: Antibacterial activity against penicillin-susceptible Streptococcus pneumoniae PU 09 expressing mef gene assessed as reduction in microbial growth by CLSI based two-fold broth dilution method
[29] = system: Streptococcus pneumoniae; assay: Selectivity ratio of MBC to MIC for erythromycin-susceptible Streptococcus pneumoniae ATCC49619; how it was run: as §1

O=C(O)c1cn(C2CC2)c2cc(N3CCNCC3)c(F)cc2c1=O [CIPROFLOXACIN]
MBC [1]: 2 µg/mL (≈ 6.04 µM) | MBC [2]: 0.004 to 0.008 µg/mL (≈ 0.0121 to 0.0241 µM) | MBC [3]: 0.5 to 2 µg/mL (≈ 1.51 to 6.04 µM) | MBC [4]: > 256 µg/mL | MBC [5]: > 256 µg/mL | MBC [6]: 4 µg/mL (≈ 12.1 µM) | MBC [7]: > 1 µg/mL | MBC [8]: 4 µg/mL (≈ 12.1 µM) | MBC [9]: 2 µg/mL (≈ 6.04 µM)

CC[C@H]1OC(=O)[C@@](C)(F)C(=O)[C@H](C)[C@@H](O[C@@H]2O[C@H](C)C[C@H](N(C)C)[C@H]2O)[C@](C)(OC/C=C/c2ccc3c(c2)c(=O)c(C(N)=O)cn3CC)C[C@@H](C)/C(=N\OC)[C@H](C)[C@H]2OC(=O)O[C@@]21C
Selectivity ratio [10]: >8 | MIC [11]: 0.062 µg/mL | MIC [12]: 0.25 µg/mL | MBC [13]: > 4 µg/mL | Selectivity ratio [14]: 2 | Selectivity ratio [15]: >8 | MIC [16]: ≤ 0.008 µg/mL | MIC [17]: > 256 µg/mL | Selectivity ratio [18]: 4 | MBC [1]: ≤ 0.008 µg/mL | Selectivity ratio [19]: >8 | MIC [20]: 0.5 µg/mL | MBC [2]: 128 µg/mL (≈ 142 µM) | Selectivity ratio [21]: >8 | MIC [22]: 64 µg/mL | MBC [3]: 0.008 µg/mL (≈ 0.00888 µM) | Selectivity ratio [23]: 1 | MBC [5]: > 2 µg/mL | MIC [24]: ≤ 0.002 µg/mL | Selectivity ratio [25]: >=4 | MBC [6]: 0.25 µg/mL (≈ 0.277 µM) | MBC [7]: > 0.016 µg/mL | MIC [26]: ≤ 0.002 µg/mL | MBC [8]: > 0.062 µg/mL | MBC [9]: 0.25 µg/mL (≈ 0.277 µM) | MIC [27]: ≤ 0.008 µg/mL | MIC [28]: 0.25 µg/mL

CC[C@H]1OC(=O)[C@H](C)[C@@H](O[C@H]2C[C@@](C)(OC)[C@@H](O)[C@H](C)O2)[C@H](C)[C@@H](O[C@@H]2O[C@H](C)C[C@H](N(C)C)[C@H]2O)[C@](C)(O)C[C@@H](C)CN(C)[C@H](C)[C@@H](O)[C@]1(C)O [AZITHROMYCIN]
MIC [11]: 16 µg/mL | MIC [12]: 32 µg/mL | MBC [13]: 0.25 µg/mL (≈ 0.334 µM) | Selectivity ratio [14]: 4 | MIC [16]: 256 µg/mL | MIC [17]: > 256 µg/mL | Selectivity ratio [18]: 1 | MBC [1]: 0.25 µg/mL (≈ 0.334 µM) | Selectivity ratio [19]: 8 | MIC [20]: 0.031 µg/mL | MBC [2]: 8 µg/mL (≈ 10.7 µM) | Selectivity ratio [21]: 1 | MIC [22]: 2 µg/mL | MBC [3]: > 64 µg/mL | Selectivity ratio [23]: 2 | MBC [5]: 32 µg/mL (≈ 42.7 µM) | MIC [24]: 8 µg/mL | Selectivity ratio [25]: >8 | Selectivity ratio [29]: 4 | MBC [6]: 16 µg/mL (≈ 21.4 µM) | MIC [26]: > 256 µg/mL | MBC [8]: > 256 µg/mL | MBC [9]: 16 µg/mL (≈ 21.4 µM) | MIC [27]: 0.062 µg/mL | MIC [28]: 8 µg/mL

CC[C@H]1OC(=O)[C@@](C)(F)C(=O)[C@H](C)[C@@H](O[C@@H]2O[C@H](C)C[C@H](N(C)C)[C@H]2O)[C@](C)(OC)C[C@@H](C)/C(=N\OC/C=C/c2ccc3[nH]cc(C(=O)O)c(=O)c3c2)[C@H](C)[C@H]2OC(=O)O[C@@]21C
Selectivity ratio [10]: 4 | MIC [12]: 2 µg/mL | Selectivity ratio [14]: 1 | MIC [16]: 4 µg/mL | MIC [17]: 256 µg/mL | MBC [1]: 0.125 µg/mL (≈ 0.143 µM) | MBC [2]: 32 µg/mL (≈ 36.6 µM) | Selectivity ratio [21]: 8 | MIC [22]: 32 µg/mL | MBC [3]: > 0.125 µg/mL | Selectivity ratio [23]: 2 | MBC [4]: > 256 µg/mL | MBC [5]: 16 µg/mL (≈ 18.3 µM) | MIC [24]: 0.016 µg/mL | Selectivity ratio [25]: >8 | Selectivity ratio [29]: 1 | MBC [6]: 4 µg/mL (≈ 4.58 µM) | MBC [8]: 16 µg/mL (≈ 18.3 µM) | MIC [27]: 0.125 µg/mL | MIC [28]: 2 µg/mL
